Results: ChEMBL document CHEMBL2390931, “Synthesis and antifungal activity of some s-mercaptotriazolobenzothiazolyl amino acid derivatives” (2013)
Values after ≈ are worked out from the molar mass of the structure shown. Active and inactive are the calls of the source. No cut-off for these calls is given here.

Assays:
Format in all cases: functional
[1] = system: Candida albicans; assay: Antifungal activity against Candida albicans up to 24 hrs
Method in brief: (§1)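 MFC in tubes of standardized spore suspension (10⁴ CFU/mL) of clinical isolates, each dosed with compound at increasing concentrations starting from the MIC. Controls: solvent at its highest level, and fluconazole. CFU counted and viability checked at intervals over 0–24 h. MFC is the lowest concentration killing about 99% of viable CFU.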

[2] = system: Candida albicans; assay: Antifungal activity against Candida albicans by agar diffusion technique
Method in brief: (§2)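 Clinical isolates (A. flavus mold; C. albicans yeast), spore suspension standardized at 10⁴ CFU/mL. DMSO stocks diluted to a concentration series. Approximate MIC by agar diffusion (well technique), taken as the concentration giving minimal inhibition around the well.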

[3] = system: Aspergillus flavus; assay: Antifungal activity against Aspergillus flavus up to 24 hrs; method in brief: as §1
[4] = system: Aspergillus flavus; assay: Antifungal activity against Aspergillus flavus by agar diffusion technique; method in brief: as §2
[5] = system: Candida albicans; assay: Antifungal activity against Candida albicans at 500 ppm; conditions: for zone of inhibition at 500 ppm: read-out: DIZ
Method in brief: (§3)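 Agar well diffusion against clinical isolates (A. flavus mold; C. albicans yeast); standardized spore suspension 10⁴ CFU/mL. Compounds dissolved in DMSO as a parent stock, diluted to test levels (100, 300, 500, 1000 ppm).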

[6] = system: Candida albicans; assay: Antifungal activity against Candida albicans at 1000 ppm; conditions: read-out: DIZ; method in brief: as §3
[7] = system: Candida albicans; assay: Antifungal activity against Candida albicans at 300 ppm; conditions: for zone of inhibition at 300 ppm: read-out: DIZ; method in brief: as §3
[8] = system: Candida albicans; assay: Antifungal activity against Candida albicans at 100 ppm; method in brief: as §3
[9] = system: Aspergillus flavus; assay: Antifungal activity against Aspergillus flavus at 500 ppm; method in brief: as §3
[10] = system: Aspergillus flavus; assay: Antifungal activity against Aspergillus flavus at 1000 ppm; conditions: for zone of inhibition at 1000 ppm: read-out: DIZ; method in brief: as §3
[11] = system: Aspergillus flavus; assay: Antifungal activity against Aspergillus flavus at 100 ppm
Method in brief: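 Clinical isolate of A. flavus (mold) tested by agar diffusion, well technique, using a standardized spore suspension of 10⁴ CFU/mL. Compounds were dissolved in dimethylsulphoxide and diluted from a parent stock.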

[12] = system: Aspergillus flavus; assay: Antifungal activity against Aspergillus flavus at 300 ppm; method in brief: as §3

Compound	MFC [1]	MIC [2]	MFC [3]	MIC [4]	zone of inhibition at 500 ppm [5]	zone of inhibition at 1000 ppm [6]	zone of inhibition at 300 ppm [7]	diameter of the inhibition zone (DIZ) [8]	diameter of the inhibition zone (DIZ) [9]	zone of inhibition at 1000 ppm [10]	diameter of the inhibition zone (DIZ) [11]	diameter of the inhibition zone (DIZ) [12]	diameter of the inhibition zone (DIZ) [7]	zone of inhibition at 100 ppm ([8]; read-out: DIZ)	zone of inhibition at 500 ppm ([9]; read-out: DIZ)	zone of inhibition at 300 ppm ([12]; read-out: DIZ)	diameter of the inhibition zone (DIZ) [10]	diameter of the inhibition zone (DIZ) [5]
O=C(O)CSc1nnc2sc3ccccc3n12	inactive	300 µg/mL (≈ 1130 µM)	500 µg/mL (≈ 1880 µM)	1000 µg/mL (≈ 3770 µM)	< 10 mm	10 mm	< 10 mm	inactive	inactive	< 10 mm	inactive	inactive						
COC(=O)[C@H](CCSC)NC(=O)CCSc1nnc2sc3ccccc3n12	inactive	500 µg/mL (≈ 1180 µM)	inactive	1000 µg/mL (≈ 2360 µM)	< 10 mm	10 mm		inactive	inactive	< 10 mm	inactive	inactive	inactive					
Sc1nnc2sc3ccccc3n12	500 µg/mL (≈ 2410 µM)	100 µg/mL (≈ 482 µM)	500 µg/mL (≈ 2410 µM)	300 µg/mL (≈ 1450 µM)	> 16 mm	> 16 mm	10 mm			> 16 mm	inactive			< 10 mm	10 mm	< 10 mm		
CCOC(=O)CSc1nnc2sc3ccccc3n12	inactive	500 µg/mL (≈ 1700 µM)	inactive	inactive	< 10 mm	10 mm		inactive	inactive		inactive	inactive	inactive				inactive	
COC(=O)[C@H](CCSC)NC(=O)CSc1nnc2sc3ccccc3n12	inactive	1000 µg/mL (≈ 2440 µM)	inactive	inactive		< 10 mm		inactive	inactive		inactive	inactive	inactive				inactive	inactive
COC(=O)CCNC(=O)CSc1nnc2sc3ccccc3n12	inactive	1000 µg/mL (≈ 2850 µM)	inactive	inactive		< 10 mm		inactive	inactive	< 10 mm	inactive	inactive	inactive					inactive
